How the values were obtained:
[1] = target: Acetylcholinesterase (Homo sapiens, UniProt P22303); assay: In vitro inhibition of human erythrocyte Acetylcholinesterase.
[2] = target: Cholinesterase (Homo sapiens, UniProt P06276); assay: In vitro inhibition of human serum Butyrylcholinesterase.
[3] = Compound was evaluated for equilibrium constant; format: ADME
Outline: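 Stopped-time carbamoylation assay with human erythrocyte AChE and inhibitor at five concentrations in pH 8.0 assay buffer at 37 °C. After a few minutes, residual ATCh hydrolysis was read at 412 nm against a parallel no-inhibitor control. Fit R = R0·exp(−kobs·t) + R∞ gave kobs; KC came from the slope/intercept ratio of double-reciprocal kobs versus [I] plots.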

[4] = Compound was evaluated for rate constant (K3); format: ADME
[5] = Compound was evaluated for rate constant (K5); format: ADME

Sequence of Cholinesterase (P06276 whole entry): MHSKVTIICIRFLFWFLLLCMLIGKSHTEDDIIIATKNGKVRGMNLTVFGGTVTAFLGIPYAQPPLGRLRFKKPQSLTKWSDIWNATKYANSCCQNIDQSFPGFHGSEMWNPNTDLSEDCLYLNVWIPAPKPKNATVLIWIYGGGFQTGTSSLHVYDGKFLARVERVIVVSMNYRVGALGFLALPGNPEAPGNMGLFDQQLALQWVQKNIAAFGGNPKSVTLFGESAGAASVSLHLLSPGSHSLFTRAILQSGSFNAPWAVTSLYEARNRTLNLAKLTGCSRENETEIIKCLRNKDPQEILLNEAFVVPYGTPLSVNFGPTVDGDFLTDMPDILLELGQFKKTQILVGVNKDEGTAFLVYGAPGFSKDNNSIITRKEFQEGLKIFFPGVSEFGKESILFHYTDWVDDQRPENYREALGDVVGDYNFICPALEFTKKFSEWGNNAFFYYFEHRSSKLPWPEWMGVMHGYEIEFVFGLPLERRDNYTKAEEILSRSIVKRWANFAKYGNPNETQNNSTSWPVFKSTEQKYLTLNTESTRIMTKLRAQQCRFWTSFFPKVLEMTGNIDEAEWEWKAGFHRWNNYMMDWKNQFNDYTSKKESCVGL
Sequence of Acetylcholinesterase (P22303 whole entry): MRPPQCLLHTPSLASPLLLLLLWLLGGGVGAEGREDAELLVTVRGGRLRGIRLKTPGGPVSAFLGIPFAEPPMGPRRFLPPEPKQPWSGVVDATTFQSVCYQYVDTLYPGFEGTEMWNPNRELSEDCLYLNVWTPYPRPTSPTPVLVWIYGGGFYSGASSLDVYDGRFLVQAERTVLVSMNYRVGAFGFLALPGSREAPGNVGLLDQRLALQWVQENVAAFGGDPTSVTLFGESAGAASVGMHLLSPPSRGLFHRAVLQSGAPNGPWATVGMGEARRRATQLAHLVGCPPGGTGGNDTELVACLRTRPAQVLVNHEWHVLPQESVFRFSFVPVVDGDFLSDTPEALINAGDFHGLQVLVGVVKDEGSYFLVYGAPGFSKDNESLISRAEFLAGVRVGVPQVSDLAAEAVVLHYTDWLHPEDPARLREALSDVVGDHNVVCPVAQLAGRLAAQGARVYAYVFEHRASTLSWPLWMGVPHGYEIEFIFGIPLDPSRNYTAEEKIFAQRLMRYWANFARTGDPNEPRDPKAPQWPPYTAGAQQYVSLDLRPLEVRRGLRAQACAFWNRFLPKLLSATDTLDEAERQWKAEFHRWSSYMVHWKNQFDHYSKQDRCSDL

| SMILES | IC50 [1] [nM] | IC50 [2] [nM] | Kc [3] [nM] | K3 [4] [min⁻¹] | K5 [5] [h⁻¹] |
| --- | --- | --- | --- | --- | --- |
| CNC(=O)Oc1cccc(CN(C)CCCCCCCCCOc2ccc3c(=O)c4ccccc4oc3c2)c1 | 11.7 | 48.3 |  |  |  |
| CN(CCCOc1ccc2c(=O)c3ccccc3oc2c1)Cc1cccc(OC(=O)NCCCCCCN2CCOCC2)c1 | 21.1 | 7.5 |  |  |  |
| CNC(=O)Oc1ccc2c(c1)CN(CCCOc1ccc3c(=O)c4ccccc4oc3c1)CC2 | 12.4 | 34.1 |  |  |  |
| CN(CCCOc1ccc2c(=O)c3ccccc3oc2c1)Cc1cccc(OC(=O)NCCCCCCCCN2CCOCC2)c1 | 27.4 | 3.9 |  |  |  |
| CNC(=O)Oc1cccc(CN(C)CCCCCCCOc2ccc3c(=O)c4ccccc4oc3c2)c1 | 0.32 | 16.5 |  |  |  |
| CNC(=O)Oc1cccc(CN(C)CC#CCOc2ccc3c(=O)c4ccccc4oc3c2)c1 | 210 | 529 |  |  |  |
| CNC(=O)Oc1cccc(CN(C)CCCCCCCCCCOc2ccc3c(=O)c4ccccc4oc3c2)c1 | 21.8 | 31.6 |  |  |  |
| CNC(=O)Oc1cccc(CN(C)CCCOc2ccc(C(=O)c3ccccc3)cc2)c1 | 5.4 | 24.5 |  |  |  |
| CNC(=O)Oc1cccc(CN(C)CCCOc2cccc(Cc3ccccc3)c2)c1 |  | 22.1 |  |  |  |
| CNC(=O)Oc1cccc(CN(C)CCCCCCCCOc2ccc3c(=O)c4ccccc4oc3c2)c1 | 6.8 | 25.2 |  |  |  |
| CNC(=O)Oc1cccc(CN(C)CCCOc2ccc(-c3ccccc3)cc2)c1 | 54.6 | 42.6 |  |  |  |
| CNC(=O)Oc1cccc(CN(C)CCCOc2ccccc2)c1 | 79.6 | 24.8 |  |  |  |
| CNC(=O)Oc1ccc2c(c1)[C@]1(C)CCN(C)[C@@H]1N2C [PHYSOSTIGMINE] |  |  | 33.5 | 0.41 | 0.43 |
| CNC(=O)Oc1cccc(CN(C)CCCCCCOc2ccc3c(=O)c4ccccc4oc3c2)c1 | 1.4 | 13.9 | 6.4 | 2.3 | 0.77 |
| CNC(=O)Oc1cccc(CN(C)CCCOc2ccc3ccccc3c2)c1 | 82.6 | 205 |  |  |  |
| CN(CCCOc1ccc2c(=O)c3ccccc3oc2c1)Cc1cccc(OC(=O)NCCCCCCCN2CCOCC2)c1 | 26.2 | 4.9 | 27.2 | 0.11 |  |
| CN(CCCOc1ccc2c(=O)c3ccccc3oc2c1)Cc1cccc(OC(=O)NCCCCCCCCCN2CCOCC2)c1 | 29.3 |  |  |  |  |

— ChEMBL document CHEMBL1134674, “Acetylcholinesterase inhibitors: SAR and kinetic studies on omega-[N-methyl-N-(3-alkylcarbamoyloxyphenyl)methyl]aminoalkoxyaryl derivatives” (J Med Chem, 2001)
